Screening data from PubChem.
IMP-1 inh = IMP-1 metallo-beta-lactamase inhibitors, primary screen, biochemical, epi-absorbance readout, Pseudomonas aeruginosa enzyme | 0.45% of 290,000 active | purified IMP-1, nitrocefin hydrolysis, epi-absorbance fluorescence | inhibition, % at 5.6 µM | metallo-beta-lactamase IMP-1 (Pseudomonas aeruginosa);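 active = inhibition above the mean plus 3 SD of all compounds in the same screening run, cut at about 4.5% in these data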;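 note: 0% = IMP-1 with DMSO and 100% = DMSO wells lacking enzyme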
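Test system: recombinant IMP-1 enzyme, purified / Medium: HEPES buffer pH 7.1 with ZnSO4 and Brij 35 / Doses: single dose, 5.6 µM / Times: 25 °C, 15 min preincubation, 25 min reaction / Detection: Epi-absorbance via hydrolysed-nitrocefin quenching of white-plate fluorescence, 480/530 nm, EDTA stop / Evaluation: percent inhibition from optical density relative to buffer-blank wells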
FID counter = compounds displacing fluorescent DNA intercalator, primary screen, artefact control for HCV NS3 helicase inhibitor project, biochemical, FID fluorescence; DNA fluorescent intercalator displacement; 0.17% of 290,000 active; inhibition, % at 7.9 µM; AID 1845, 2009; in the data active = inhibition above about 37%;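 note: 0% = vehicle and 100% = reference compound; higher means more ethidium bromide displaced from hairpin DNA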
UBC9 SUMO inh = inhibitors of in vitro SUMOylation cascade, primary screen, biochemical, HTRF, uHTS | SUMO-conjugating enzyme UBC9 (Homo sapiens), P63279 | HTRF SUMOylation assay, SAE1/SAE2 + UBC9 | inhibition, % at 35 µM | 0.36% of 290,000 active; in the data active = inhibition above about 50%, passing the limit was not always enough
Target sequence (P63279 whole entry, looked up): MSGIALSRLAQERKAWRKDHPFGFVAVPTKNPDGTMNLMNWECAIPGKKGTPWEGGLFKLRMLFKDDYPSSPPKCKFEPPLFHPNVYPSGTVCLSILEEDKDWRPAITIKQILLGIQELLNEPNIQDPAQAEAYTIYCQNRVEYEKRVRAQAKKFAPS
VIM-2 inhibitor = VIM-2 metallo-beta-lactamase inhibitors, primary screen, biochemical, epi-absorbance readout, Pseudomonas aeruginosa enzyme. 0.89% of 290,000 active. AID 1527, 2009. purified VIM-2, nitrocefin hydrolysis, epi-absorbance fluorescence. inhibition, % at 5.6 µM;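 active = inhibition above the mean of all tested compounds plus 3 SD, cutoff set per screening run, cut at about 7.5% in these data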;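 note: red hydrolysis product quenches plate fluorescence so inhibitors raise well fluorescence; 0% = enzyme with DMSO and 100% = DMSO without enzyme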
NALP1 inh = NALP1 inflammasome inhibitors in reconstituted yeast, colorimetric, S. cerevisiae, triplicate retest. 0.61% of 280,000 active. S. cerevisiae NALP1/ASC/caspase-1 growth, X-gal OD620, 72 h. AID 2071, 2009. inhibition, % at 10 µM; in the data active = inhibition mostly above about 24%, no sharp cut-off; inactive = mostly below about 32%
Mot1-301 SUMO = yeast Mot1-301 growth rescue at high temperature, primary screen, SUMOylation pathway inhibitor project, S. cerevisiae, ATP luminescence, 38.5C. 1% of 320,000 active. growth rescue, % at 18.8 µM. S. cerevisiae Mot1-301 growth rescue; percent above DMSO median, 100 means doubled. AID 2716, 2010;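 active = every valid replicate shows activation above 250% relative to neutral control wells; inactive = the rest, any valid replicate at or below 250%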;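 note: OY570 slx delta 5 strain wells were the positive control but not used for scaling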
* = called active by the depositor; / = not tested or not shown. Rows were chosen to be rich in hits. Some 2.9% of all compounds tested hit in one or more screens of this group.

SMILES | IMP-1 inh | FID counter | UBC9 SUMO inh | VIM-2 inhibitor | NALP1 inh | Mot1-301 SUMO
COc1cc(CNCCCN2CCOCC2)cc(Br)c1OCc1ccc(Cl)cc1 | -3 | 42* | 9 | 0 | 10 | 228
CC1CCN(Cc2c(C(=O)N/N=C/c3ccccc3O)nnn2-c2nonc2N)CC1 | -1 | -13 | 54* | -3 | -1 | -3
Clc1cccc(-c2ccc3ncnc(NCc4cccs4)c3c2)c1 | / | / | / | / | / | 198
CC(=O)N/C(=C\c1ccccc1)C(=O)OCC(=O)c1ccc(F)cc1 | / | / | / | / | / | -16
COc1ccccc1NC(=O)Cn1ncc2c1-c1ccccc1OC2 | -5 | -11 | 2 | -5 | 36 | -18
Cc1cc(NCCO)c2cc(O)ccc2n1 | -7 | 6 | 57* | -1 | -1 | -25
COc1ccc(CC(=O)NNC(=O)CSc2ccc(C)cc2)cc1 | -3 | -5 | 18 | -4 | -29 | /
COC(=O)C1=C(C)N(C)C(=O)NC1c1cc2c(cc1[N+](=O)[O-])OCO2 (stereo not drawn) | -4 | -13 | 66* | -2 | 12 | -3
COc1ccc(OCC(O)CNC(=O)c2sccc2Cl)cc1 (stereo not drawn) | 38* | -3 | -5 | -3 | -5 | -5
CC(=O)N(c1ccccc1C)C1CCCC1 | -5 | -3 | 0 | -1 | 8 | 2
Cc1c(C#N)c(O)n(C)c(=O)c1N=Nc1ccc(S(N)(=O)=O)cc1 | -5 | 3 | -10 | 10* | -7 | /
Cc1ccc(CNC(=O)c2csc3c2CCCCC3)cc1 | -2 | -4 | 13 | -2 | 43* | 8
CN1CCN(C(=O)c2cnn(-c3ccccc3)c2NC(=O)c2ccccc2Br)CC1 | -1 | 1 | -4 | -1 | 28 | 331*
O=C(Nc1ccc(-c2cc3ccccc3oc2=O)c(Cl)c1)c1cccnc1 | -2 | -2 | 22 | -3 | 33* | -12
CCc1nc(CN2CCN(Cc3ccc(F)c(F)c3)C(CCO)C2)c(C)[nH]1 (stereo not drawn) | -5 | 5 | -2 | -2 | -28 | -5
CCOC(=O)c1cccc(NC(=O)/C=C/c2cccc([N+](=O)[O-])c2)c1 | -2 | -1 | -3 | -3 | 7 | 11
COc1ccc2cc(C#N)c(SCC(=O)N3CCCC3)nc2c1 | -1 | -19 | -11 | -3 | 3 | 31
COc1ccc(S(=O)(=O)c2c(N)n(Cc3ccco3)c3nc4ccccc4nc23)cc1 | 5.6* | -12 | 26 | 5 | 2 | -22
CC(=O)Oc1ccc(C(=O)Nc2ccc(C3(C#N)CCCC3)cc2)cc1 | 12* | -25 | 19 | 0 | 10 | -17
CCONc1ncnc2nonc12 | -3 | 4 | 15 | -5 | 26 | -4
O=C(NC(=S)Nc1cccc(Cl)c1N1CCCCC1)c1ccco1 | -2 | -10 | 2 | -2 | 4 | 0
N#Cc1ccccc1OCC(=O)OCC(=O)N1CCCC1 | / | / | / | / | / | -5
COc1cc(-c2nnc(SC(C)C(=O)Nc3c(C)n(C)n(-c4ccccc4)c3=O)o2)cc(OC)c1OC (stereo not drawn) | -4 | -19 | 19 | -3 | 6 | 5
COc1ccc2ccccc2c1C(=O)/C=C\c1ccoc1 | 6.6* | -20 | 37 | -2 | 51 | 250
Oc1c(Br)cc(Br)cc1CNc1cccc2cccnc12 | 16* | -2 | 75* | 3 | 8 | 2
CCOC(=O)N1CCN(S(=O)(=O)c2ccc(OCC)c(C)c2)CC1 | -3 | -28 | 6 | -3 | 9 | 8
O=C(Nc1ncc2c(n1)-c1ccccc1CC2)c1cccc(Cl)c1 | -2 | -21 | 3 | -3 | 3 | 23
COC(=O)C(C)Sc1nc2c(c(=O)n(C)c(=O)n2C)n1CCC(C)C (stereo not drawn) | -3 | -34 | 8 | -2 | 30 | 961*
O=C(CN1C(=O)NC2(CCCc3ccccc32)C1=O)c1ccc(Br)cc1 (stereo not drawn) | / | / | / | / | / | 322
